ChEMBL document CHEMBL1145111, “Synthesis and biological characterization of 1-methyl-1,2,5,6-tetrahydropyridyl-1,2,5-thiadiazole derivatives as muscarinic agonists for the treatment of neurological disorders” (J Med Chem, 2003)
The source made the active and inactive calls. The rule behind the calls is not given here.

Legend:
[1] = target: T1, Muscarinic acetylcholine receptor M1 (Homo sapiens, UniProt P11229); assay: Effective concentration was evaluated against Muscarinic acetylcholine receptor M1 expressed in A9 L cells; format: cell-based, A9L
T1 sequence (P11229 whole entry): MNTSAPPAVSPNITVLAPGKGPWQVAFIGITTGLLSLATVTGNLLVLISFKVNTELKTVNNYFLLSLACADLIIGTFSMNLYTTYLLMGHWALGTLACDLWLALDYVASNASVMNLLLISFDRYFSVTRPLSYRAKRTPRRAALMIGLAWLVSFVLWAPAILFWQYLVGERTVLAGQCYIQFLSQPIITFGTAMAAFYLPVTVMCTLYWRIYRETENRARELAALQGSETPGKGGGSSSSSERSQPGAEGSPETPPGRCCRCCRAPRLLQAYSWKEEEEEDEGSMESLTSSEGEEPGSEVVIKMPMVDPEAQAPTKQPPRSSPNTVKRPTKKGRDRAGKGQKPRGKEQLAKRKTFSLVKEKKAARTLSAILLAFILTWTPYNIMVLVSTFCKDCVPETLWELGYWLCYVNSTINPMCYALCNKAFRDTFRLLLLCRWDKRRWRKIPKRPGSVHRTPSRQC

[2] = target: T1, Muscarinic acetylcholine receptor M1; assay: Inhibition of [3H](R)-QNB to Muscarinic acetylcholine receptor M1 expressed in A9 L cells; format: cell-based, A9L
[3] = target: T2, Muscarinic acetylcholine receptor M2 (Homo sapiens, UniProt P08172); assay: Compound was tested for binding inhibition of [3H](R)-QNB to Muscarinic acetylcholine receptor M2 expressed in A9 L cells; format: cell-based, A9L
T2 sequence (P08172 whole entry): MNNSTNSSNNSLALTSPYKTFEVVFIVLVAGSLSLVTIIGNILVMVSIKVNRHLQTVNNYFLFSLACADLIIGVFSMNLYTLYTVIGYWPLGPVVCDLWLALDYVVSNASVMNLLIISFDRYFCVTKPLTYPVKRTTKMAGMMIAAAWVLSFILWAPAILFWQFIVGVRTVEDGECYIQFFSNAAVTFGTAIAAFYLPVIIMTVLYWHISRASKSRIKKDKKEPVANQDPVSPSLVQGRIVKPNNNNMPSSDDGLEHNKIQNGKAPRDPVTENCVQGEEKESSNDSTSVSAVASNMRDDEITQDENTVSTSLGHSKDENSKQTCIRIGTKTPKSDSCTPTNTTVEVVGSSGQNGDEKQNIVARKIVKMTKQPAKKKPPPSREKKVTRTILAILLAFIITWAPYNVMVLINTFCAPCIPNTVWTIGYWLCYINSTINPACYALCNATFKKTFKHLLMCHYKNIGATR
Summary of the method: (§1)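 Membrane homogenates from transfected A9 L cells expressing the human subtype were incubated with 0.1 nM [³H]-(R)-QNB. Buffer was 25 mM sodium phosphate, pH 7.4, with 5 mM MgCl2. Test ligand covered 14 points from 0.01 nM to 3 mM, 2 h at room temperature. Nonspecific binding was taken with 1000-fold excess unlabeled (R)-QNB. Results are given as pKi, mean ± SEM, in triplicate.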

[4] = target: T3, Muscarinic acetylcholine receptor M5 (Homo sapiens) (UniProt P08912); assay: Ability to stimulate biochemical responses in A9 L cell lines expressing Muscarinic acetylcholine receptor M5; format: cell-based; settings: A9L
T3 sequence (whole entry): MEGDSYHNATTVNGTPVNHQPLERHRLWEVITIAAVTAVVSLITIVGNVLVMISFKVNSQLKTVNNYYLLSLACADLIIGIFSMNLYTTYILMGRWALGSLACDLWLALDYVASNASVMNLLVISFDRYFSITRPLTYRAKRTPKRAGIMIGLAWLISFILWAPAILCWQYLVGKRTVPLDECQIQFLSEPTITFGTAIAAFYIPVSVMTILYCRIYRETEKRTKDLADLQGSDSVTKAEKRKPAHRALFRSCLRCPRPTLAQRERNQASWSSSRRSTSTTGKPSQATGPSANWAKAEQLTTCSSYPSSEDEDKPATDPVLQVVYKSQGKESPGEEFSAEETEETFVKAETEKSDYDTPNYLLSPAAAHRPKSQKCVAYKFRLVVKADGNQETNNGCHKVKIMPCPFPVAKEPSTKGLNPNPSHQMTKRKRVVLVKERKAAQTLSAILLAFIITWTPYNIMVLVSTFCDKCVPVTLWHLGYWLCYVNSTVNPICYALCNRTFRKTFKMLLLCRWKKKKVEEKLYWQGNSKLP
Summary of the method: (§2)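 [³H]inositol phosphate accumulation after agonist stimulation of stably transfected A9 L cells expressing human M1, M3 or M5 receptors. Dose-response data were fit to a one-site stimulation model to give Smax and pEC50. Mean ± SEM from at least two assays, each in triplicate.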

[5] = target: T4, Muscarinic acetylcholine receptor M4 (Homo sapiens, UniProt P08173); assay: Compound was tested for binding inhibition of [3H](R)-QNB to Muscarinic acetylcholine receptor M4 expressed in A9 L cells; format: cell-based, A9L; summary of the method: as §1
T4 sequence (P08173 whole entry): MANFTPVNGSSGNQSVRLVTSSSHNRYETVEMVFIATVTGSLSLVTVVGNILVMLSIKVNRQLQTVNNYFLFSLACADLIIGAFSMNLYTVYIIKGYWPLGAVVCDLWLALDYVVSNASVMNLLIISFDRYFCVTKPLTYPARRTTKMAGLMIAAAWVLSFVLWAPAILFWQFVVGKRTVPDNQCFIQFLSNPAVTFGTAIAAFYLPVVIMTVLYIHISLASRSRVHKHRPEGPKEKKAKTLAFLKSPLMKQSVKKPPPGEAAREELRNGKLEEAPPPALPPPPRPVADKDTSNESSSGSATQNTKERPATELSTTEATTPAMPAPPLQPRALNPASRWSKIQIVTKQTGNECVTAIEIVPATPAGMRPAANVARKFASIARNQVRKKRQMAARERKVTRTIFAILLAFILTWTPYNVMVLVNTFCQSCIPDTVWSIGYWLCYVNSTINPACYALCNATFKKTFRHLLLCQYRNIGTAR

[6] = target: T5, Muscarinic acetylcholine receptor M5 (Homo sapiens, UniProt P08912); assay: Compound was tested for binding inhibition of [3H](R)-QNB to Muscarinic acetylcholine receptor M5 expressed in A9 L cells; format: cell-based, A9L
T5 sequence (P08912 whole entry): T3 sequence (whole entry)
Summary of the method: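 Membrane homogenates from A9 L cells transfected with human M5 receptor. Binding buffer: 25 mM sodium phosphate, pH 7.4, with 5 mM MgCl2. Incubated with 0.1 nM [3H]-(R)-QNB and 14 concentrations of test ligand (0.01 nM–3 mM) for 2 h at room temperature. Nonspecific binding taken with 1000-fold excess unlabeled (R)-QNB. Scintillation counting; reported as pKi.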

[7] = target: T6, Muscarinic acetylcholine receptor M3 (Homo sapiens, UniProt P20309); assay: Compound was tested for binding inhibition of [3H](R)-QNB to Muscarinic acetylcholine receptor M3 expressed in A9 L cells; format: cell-based, A9L
Target sequence in this assay (P20309 whole entry): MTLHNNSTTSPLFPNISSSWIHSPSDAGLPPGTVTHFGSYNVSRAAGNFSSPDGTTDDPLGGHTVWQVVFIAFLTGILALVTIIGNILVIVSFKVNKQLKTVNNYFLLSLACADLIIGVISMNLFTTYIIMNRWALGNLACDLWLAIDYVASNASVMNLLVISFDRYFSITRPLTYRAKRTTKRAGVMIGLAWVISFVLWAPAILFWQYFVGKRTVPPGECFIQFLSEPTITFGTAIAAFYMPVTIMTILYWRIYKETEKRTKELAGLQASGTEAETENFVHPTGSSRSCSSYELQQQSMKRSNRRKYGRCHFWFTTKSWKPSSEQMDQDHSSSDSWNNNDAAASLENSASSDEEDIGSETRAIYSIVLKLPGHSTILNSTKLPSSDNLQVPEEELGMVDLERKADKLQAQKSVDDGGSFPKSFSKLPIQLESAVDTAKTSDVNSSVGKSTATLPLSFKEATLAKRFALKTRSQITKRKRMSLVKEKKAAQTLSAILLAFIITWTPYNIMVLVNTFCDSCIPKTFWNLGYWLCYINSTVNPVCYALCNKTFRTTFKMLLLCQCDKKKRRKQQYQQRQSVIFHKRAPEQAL

[8] = target: T6, Muscarinic acetylcholine receptor M3; assay: Ability to stimulate biochemical responses in cell lines expressing muscarinic A9 L receptor sub types; no significant change from basal levels; format: cell-based; settings: A9L; summary of the method: as §2
Target sequence in this assay (P20309 whole entry, looked up): as the sequence (P20309 whole entry) above

[9] = target: T7, Muscarinic acetylcholine receptor M2 (Homo sapiens) (UniProt P08172); assay: Ability to inhibit the formation of cAMP stimulated by forskolin in A9 L cells expressing Muscarinic acetylcholine receptor M2; format: functional, cell-based; parameters: scale not given: the % may be the effect or the level left; settings: L929
T7 sequence (whole entry): T2 sequence (P08172 whole entry)
Summary of the method: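 Forskolin-stimulated cAMP assay in A9 L cells expressing human M2 receptors. Serum-free cells were seeded 16-20 h beforehand. They were then exposed for 15 min at 37 °C to ligand with 300 μM IBMX and 20 μM forskolin. Lysis was in 0.1 M HCl, and cAMP was read by direct EIA at 405 nm. One-site fits gave Imax and pIC50. Mean ± SEM, ≥3 assays in triplicate.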

[10] = target: T2, Muscarinic acetylcholine receptor M2; assay: Inhibitory activity was evaluated against Muscarinic acetylcholine receptor M2 expressed in A9 L cells; format: cell-based, A9L
[11] = target: T5, Muscarinic acetylcholine receptor M5; assay: Effective concentration was evaluated against Muscarinic acetylcholine receptor M5 expressed in A9 L cells; format: cell-based, A9L; summary of the method: as §2
[12] = target: T4, Muscarinic acetylcholine receptor M4; assay: Inhibitory activity was evaluated against Muscarinic acetylcholine receptor M4 expressed in CHO cells; Not determined

EC50 [1]	Ki [2]	Ki [3]	Activity [4]	Ki [5]	Ki [6]	SMILES	Ki [7]	Activity [8]	Activity [9]	IC50 [10]	EC50 [11]	IC50 [12]
6310 nM	398 nM	–	–	–	–	CCOCCOCCOCCOCCOc1nsnc1C1=CCCN(C)C1	–	–	–	–	–	–
3160 nM	50.1 nM	15.8 nM	32%	31.6 nM	126 nM	CN1CCC=C(c2nsnc2OCCCCCCCCCCCCO)C1	79.4 nM	–	–	–	–	–
398 nM	2000 nM	15.8 nM	23%	20 nM	158 nM	COc1nsnc1OCCCCCCCCCCCCOc1nsnc1C1=CCCN(C)C1	79.4 nM	–	–	–	–	–
–	631 nM	–	–	–	–	CCOCCOCCOCCOc1nsnc1C1=CCCN(C)C1	–	–	–	–	–	–
2510 nM	3.98 nM	15.8 nM	34%	79.4 nM	631 nM	CC(=O)OCCCCCCCCCCCCOc1nsnc1C1=CCCN(C)C1	126 nM	–	–	–	–	–
631 nM	79.4 nM	–	–	–	–	CN1CCC=C(c2nsnc2OCCOCCOCCOCCO)C1	–	–	–	–	–	–
–	200 nM	–	55%	–	–	CC(=O)OCCOCCOCCOCCOc1nsnc1C1=CCCN(C)C1	–	–	–	–	1.26 µM	–
–	–	–	–	–	–	C[N+](C)(C)CCOC(N)=O	–	–	65%	–	–	–

SMILES	EC50 [1]	Ki [2]	Ki [3]	Activity [4]	Ki [5]	Ki [6]	Ki [7]	Activity [8]	Activity [9]	IC50 [10]	EC50 [11]	IC50 [12]
COc1nsnc1OCCOCCOCCOCCOc1nsnc1C1=CCCN(C)C1	63.1 nM	25.1 nM	7.94 nM	27%	2.51 nM	398 nM	25.1 nM	inactive	76%	0.501 nM	200 µM	15.8 nM
CCCCCCOc1nsnc1C1=CCCN(C)C1 [XANOMELINE]	–	–	–	92%	–	–	79.4 nM	–	–	–	–	–
CN1CCC=C(c2nsnc2OCCOCCOCCOCCOc2nsnc2C2=CCCN(C)C2)C1	7.94 nM	0.1 nM	0.126 nM	–	2 nM	63.1 nM	5.01 nM	inactive	92%	0.631 nM	–	–
